Results taken from ChEMBL document CHEMBL1124644, “Exploration of phenyl-spaced 2-amino-(5-9)-phosphonoalkanoic acids as competitive N-methyl-D-aspartic acid antagonists” (J Med Chem, 1989).
Calls of active or inactive are those of the source. The rule behind the calls is not given here.

What was measured:
Mus musculus [1] = species: Mus musculus; assay: Compound was tested for the maximum dose that protects from NMDA-induced death in mice; Inactive; assay type: functional
Procedure, shortened: (§1)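 CF-1 mice (22–28 g) got the test agent by retrobulbar iv injection in 0.9% saline (5 mL/kg), then NMDA 25 mg/kg retrobulbar iv 5 or 30 min later. Doses were tested up to 30 mg/kg, scoring protection from lethal seizures.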

Glutamate NMDA receptor [2] = assay: NMDA receptor antagonistic activity was assessed from the ability to displace [3H]CPP29,30 from rat cortical membranes.
Procedure, shortened: (§2)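 Crude synaptic membranes came from Long-Evans male rat forebrain (minus cerebellum and brainstem) and were treated with 0.01% Triton X-100 for 30 min at 37 °C, then washed. Membranes (200–400 µg protein/mL) were incubated with 10 nM [³H]CPP in 50 mM Tris-HCl, pH 7.6, for 15 min at 23 °C, in triplicate, and separated by centrifugation. Nonspecific binding was defined with 1 mM L-glutamate. IC50 came from a nonlinear fit of four or more concentrations.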

[3] = target: T1, Glutamate NMDA receptor (Rattus norvegicus) (UniProt P35439+Q00959+Q00960+Q00961+Q62645+Q8VHN2+Q9R1M7); assay: NMDA receptor antagonistic ability of 100 uM of compound was assessed from the ability to displace [3H]CPP29,30 from rat cortical membranes.; assay type: cell membranes; conditions: Membrane
[4] = target: T1, Glutamate NMDA receptor (Rattus norvegicus); assay: N-methyl-D-aspartate glutamate receptor antagonistic ability of 100 uM of compound was assessed from the ability to displace [3H]CPP29,30 from rat cortical membranes.; assay type: cell membranes; conditions: Membrane
Glutamate NMDA receptor [5] = assay: (§3) N-methyl-D-aspartate glutamate receptor antagonistic activity was assessed from the ability to displace [3H]CPP29,30 from rat cortical membranes.
Mus musculus [6] = species: Mus musculus; assay: NMDA receptor antagonist activity was measured as ataxia (the inability of the mice to cling to screen platform upon its inversion.); assay type: functional
Procedure, shortened: (§4)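 CF-1 mice (22–28 g) were dosed retrobulbarly with test agent or vehicle (0.9% saline, 5 mL/kg). Just before the NMDA challenge they were placed on an inverted screen. Ataxia was scored as failure to cling to the platform after inversion, and ED50 values were derived from dose-response data.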

Mus musculus [7] = assay: NMDA receptor antagonist activity of compound was demonstarted in vivo, by the inhibition of NMDA-induced lethality in mouse; assay type: functional
Procedure, shortened: (§5)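 CF-1 mice (22–28 g) were dosed retrobulbar with test agent or vehicle (0.9% saline, 5 mL/kg), 5 or 30 min before a bolus retrobulbar injection of NMDA (25 mg/kg) in saline into the other eye. The endpoint was prevention of death from seizures. ED50 came from at least three half-log doses with 10 mice per dose.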

Glutamate NMDA receptor [8] = assay: NMDA receptor antagonistic activity was assessed from the ability to displace [3H]CPP29,30 from rat cortical membranes; procedure, shortened: as §2
Glutamate NMDA receptor [9] = assay: NMDA receptor antagonistic activity was assessed in vitro by the assement of ability to inhibit glutamate-induced accumulation of [Ca2+] in cultured rat cortical neurons.; assay type: functional
Procedure, shortened: (§6)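 Cortical neurons from E18 Sprague-Dawley rat fetuses were tested 14–16 days after plating. Cells were exposed for 30 min at 37 °C to 100 µM L-glutamate with ⁴⁵Ca²⁺ (2 µCi/mL) in Mg-free HBSS containing 1.4 mM CaCl₂ at pH 7.4, then washed and lysed for counting. Baseline uptake was subtracted. IC50 came from at least four half-log concentrations with six or more replicates each.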

Mus musculus [10] = species: Mus musculus; assay: Compound was tested for the maximum dose that protects from NMDA-induced death; assay type: functional; procedure, shortened: as §1
Mus musculus [11] = assay: N-methyl-D-aspartate glutamate receptor antagonist activity of compound was demonstarted by the inhibition of NMDA-induced lethality in mouse;IA means Compound was inactive at 30 mg/kg when examined after 5 or 30 min after iv dosing.; assay type: functional, organism-based; parameters: dose 30 mg/kg
Procedure, shortened: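 CF-1 mice (22–28 g) received test agent or vehicle (0.9% saline, 5 mL/kg) by retrobulbar injection 5 min before a bolus retrobulbar NMDA dose of 25 mg/kg in saline, which causes lethal seizures in untreated controls. Protection from death was scored. ED50 came from dose-response curves of at least three half-log doses with 10 mice per dose.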

Mus musculus [12] = assay: N-methyl-D-aspartate glutamate receptor antagonist activity was measured as ataxia (the inability of the mice to cling to screen platform upon its inversion; IA means Compound was inactive at 30 mg/kg when examined after 5 or 30 min after iv dosing; assay type: functional, organism-based; parameters: dose 30 mg/kg; procedure, shortened: as §4
[13] = target: T1, Glutamate NMDA receptor (Rattus norvegicus); assay: N-methyl-D-aspartate glutamate receptorA antagonistic activity was assessed from the ability to inhibit glutamate-induced accumulation of [Ca2+] in cultured rat cortical neurons;IA means Compound was inactive up to 250 uM.; assay type: functional; procedure, shortened: as §6
Glutamate NMDA receptor [14] = assay: as §3; procedure, shortened: as §2; remark: listed apart in the source
Mus musculus [15] = assay: Compound was tested in vivo for the maximum dose that protects from NMDA-induced death in mice; Inactive; assay type: functional; procedure, shortened: as §1
Mus musculus [16] = assay: NMDA antagonist activity was measured as ataxia (the inability of the mice to cling to screen platform upon its inversion.) tested in vivo; assay type: functional
Procedure, shortened: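 Ataxia was scored in CF-1 mice (22–28 g) on an inverted screen, as failure to cling when the platform was inverted. Scoring was done just before NMDA challenge (25 mg/kg, retrobulbar iv) and after retrobulbar dosing of the test agent in 0.9% saline (5 mL/kg). The result is reported as an ED50.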

Mus musculus [17] = assay: NMDA receptor antagonist activity of compound was demonstarted in vivo by the inhibition of NMDA-induced lethality in mouse tested in vivo; assay type: functional; procedure, shortened: as §5
Glutamate NMDA receptor [18] = assay: NMDA receptor antagonistic activity was assessed in vitro by deteriming the ability to inhibit glutamate-induced accumulation of [Ca2+] in cultured rat cortical neurons.; assay type: functional
Procedure, shortened: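 Rat (Sprague-Dawley, E18) cerebral hemisphere neurons, trypsin-dissociated, plated on poly-L-lysine at 200 000 cells/cm², used on days 14–16. Assay in serum- and Mg-free HBSS with 1.4 mM CaCl₂, pH 7.4, 37 °C. 30-min exposure to 100 µM L-glutamate (final) plus trace ⁴⁵Ca²⁺, with or without test agent. Baseline subtracted. IC50 from ≥4 half-log concentrations, ≥6 replicates each.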

Mus musculus [19] = species: Mus musculus; assay: N-methyl-D-aspartate glutamate receptor antagonist activity of compound was demonstarted by the inhibition of NMDA-induced lethality in mouse; assay type: functional; procedure, shortened: as §5
Mus musculus [20] = species: Mus musculus; assay: N-methyl-D-aspartate glutamate receptor antagonist activity was measured as ataxia (the inability of the mice to cling to screen platform upon its inversion.); assay type: functional; procedure, shortened: as §4
Glutamate NMDA receptor [21] = assay: N-methyl-D-aspartate glutamate receptor antagonistic activity was assessed from the ability to inhibit glutamate-induced accumulation of [Ca2+] in cultured rat cortical neurons.; assay type: functional; procedure, shortened: as §6

Molecule `NC(C(=O)O)c1cccc(P(=O)(O)O)c1` (stereo not drawn) has a Max dose (Mus musculus [1]) of 30 mg/kg and an IC50 (Glutamate NMDA receptor [2]) of 17.4 µM.

Molecule `NC(C(=O)O)c1ccc(P(=O)(O)O)cc1` (stereo not drawn) has an I [3] of 10%.

Work on `NC(Cc1ccccc1P(=O)(O)O)C(=O)O` (stereo not drawn) yielded an I [4] of 3%.

`O=C(O)C1CN(CCCP(=O)(O)O)CCN1` (stereo not drawn) showed an IC50 (Glutamate NMDA receptor [5]) of 0.08 µM.

In the case of `NC(Cc1cccc(CCP(=O)(O)O)c1)C(=O)O` (stereo not drawn), the I [4] is reported as 19%.

`NC(C(=O)O)c1ccc(CP(=O)(O)O)cc1` (stereo not drawn) was tested, and the ED50 (Mus musculus [6]) was 19 mg/kg, the ED50 (Mus musculus [7]) was 8 mg/kg and the IC50 (Glutamate NMDA receptor [8]) was 1.01 µM. The IC50 (Glutamate NMDA receptor [9]) was 58 µM.

For `NC(Cc1ccccc1CCP(=O)(O)O)C(=O)O` (stereo not drawn), the Max dose (Mus musculus [10]) was 30 mg/kg, the IA (Mus musculus [11]) was “inactive” and the IA (Mus musculus [12]) was “inactive”. The IA [13] was “inactive” and the IC50 (Glutamate NMDA receptor [14]) was 60.9 µM.

`NC(Cc1cccc(CP(=O)(O)O)c1)C(=O)O` (stereo not drawn) gave an I [3] of 1%.

Molecule `NC(CCc1ccccc1CP(=O)(O)O)C(=O)O` (stereo not drawn) has an I [4] of 54%.

`NC(Cc1ccc(P(=O)(O)O)cc1)C(=O)O` (stereo not drawn) showed an I [3] of 10%.

In the case of `NC(Cc1cccc(P(=O)(O)O)c1)C(=O)O` (stereo not drawn), the I [4] is reported as 15%.

Molecule `NC(C(=O)O)c1cccc(CCP(=O)(O)O)c1` (stereo not drawn) has an I [3] of 35%.

For `NC(C(=O)O)c1cccc(CP(=O)(O)O)c1` (stereo not drawn), the Max dose (Mus musculus [15]) was 60 mg/kg and the IC50 (Glutamate NMDA receptor [2]) was 9.3 µM.

For `NC(CCCc1ccccc1CP(=O)(O)O)C(=O)O` (stereo not drawn), the I [3] was 46%.

`NC(C(=O)O)c1ccc(CCP(=O)(O)O)cc1` (stereo not drawn) was tested, and the I [3] was 4%.

Work on `NC(C(=O)O)c1ccc(CCCP(=O)(O)O)cc1` (stereo not drawn) yielded an I [3] of 20%.

`NC(CCCCCP(=O)(O)O)C(=O)O` (stereo not drawn) [AP-7] was tested, and the ED50 (Mus musculus [16]) was 17 mg/kg, the ED50 (Mus musculus [17]) was 56 mg/kg and the IC50 (Glutamate NMDA receptor [2]) was 0.8 µM. It also gave an IC50 (Glutamate NMDA receptor [18]) of 46 µM.

Molecule `NC(Cc1ccc(CP(=O)(O)O)cc1)C(=O)O` (stereo not drawn) has an ED50 (Mus musculus [19]) of 74 mg/kg, an ED50 (Mus musculus [20]) of 74 mg/kg and an IC50 (Glutamate NMDA receptor [21]) of 378 µM. The IC50 (Glutamate NMDA receptor [14]) was 3.3 µM.
